Compound activity (PubChem)
Hits are enriched below; roughly 5.5% of the tested compounds scored in any of these assays.
STAT1 activator – increases IFN-gamma driven STAT1 reporter signal | NIH 3T3 STAT1-luciferase reporter, luminescence; 100% = IFN-gamma alone, no compound | activation (% of control), % at 5.5 µM | actives 2.6% (n = 200,000) | AID 932;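 active = activation above the screen-wide mean activation plus 3 SD, cut at about 130% in these data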;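 note: raw ratio to IFN-gamma control signal so 100% means no change and 0% no light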
Cl transport mod – KCC2 (human) Cl- transport modulation; Q9H2X9; KCC2 cells, thallium flux FluoZin-2 fluorescence; B-score of Tl+ flux slope (higher = more flux/activation; lower = inhibition) at 10 µM; actives 2.2% (n = 190,000); AID 1456;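 active = thallium flux slope and its plate-corrected score both differing from the plate sample mean at a set confidence after two filtering rounds, in either direction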;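 note: slope of fluorescence scaled to starting intensity during 10 to 20 s after thallium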
Target sequence (Q9H2X9 whole entry, looked up): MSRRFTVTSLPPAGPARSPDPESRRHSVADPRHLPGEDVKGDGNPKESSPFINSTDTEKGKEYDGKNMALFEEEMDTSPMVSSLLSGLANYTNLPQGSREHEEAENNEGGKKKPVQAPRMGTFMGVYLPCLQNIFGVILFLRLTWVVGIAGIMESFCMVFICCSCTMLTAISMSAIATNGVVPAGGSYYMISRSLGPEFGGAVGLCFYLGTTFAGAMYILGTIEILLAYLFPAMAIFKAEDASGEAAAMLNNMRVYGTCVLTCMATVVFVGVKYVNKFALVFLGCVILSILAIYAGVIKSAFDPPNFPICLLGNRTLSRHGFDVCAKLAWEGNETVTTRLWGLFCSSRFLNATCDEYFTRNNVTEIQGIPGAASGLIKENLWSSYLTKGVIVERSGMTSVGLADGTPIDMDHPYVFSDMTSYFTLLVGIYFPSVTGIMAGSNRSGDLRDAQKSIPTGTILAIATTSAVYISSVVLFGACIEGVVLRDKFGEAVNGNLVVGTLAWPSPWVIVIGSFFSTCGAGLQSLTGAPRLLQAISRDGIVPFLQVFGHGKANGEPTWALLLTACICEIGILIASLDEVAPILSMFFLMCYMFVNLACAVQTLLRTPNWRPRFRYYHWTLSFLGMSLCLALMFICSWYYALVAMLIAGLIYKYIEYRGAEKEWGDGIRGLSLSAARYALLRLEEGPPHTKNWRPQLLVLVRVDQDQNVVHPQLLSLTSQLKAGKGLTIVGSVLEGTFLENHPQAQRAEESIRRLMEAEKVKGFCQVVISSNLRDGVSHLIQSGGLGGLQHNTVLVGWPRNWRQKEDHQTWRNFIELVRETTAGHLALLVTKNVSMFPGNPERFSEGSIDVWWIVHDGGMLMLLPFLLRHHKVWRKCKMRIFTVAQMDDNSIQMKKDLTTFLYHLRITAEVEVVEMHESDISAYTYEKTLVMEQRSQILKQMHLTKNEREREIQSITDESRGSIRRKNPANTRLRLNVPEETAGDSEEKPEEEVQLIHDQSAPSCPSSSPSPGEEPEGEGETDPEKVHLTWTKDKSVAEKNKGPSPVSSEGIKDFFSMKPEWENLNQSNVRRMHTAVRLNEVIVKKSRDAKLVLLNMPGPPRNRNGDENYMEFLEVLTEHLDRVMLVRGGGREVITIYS
STAT1 inh – reduces IFN-gamma driven STAT1 reporter signal. NIH 3T3 STAT1-luciferase reporter, luminescence. AID 920. inhibition, % at 5.5 µM. actives 0.35% (n = 200,000);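 active = inhibition above a set limit, the mean inhibition across all tested compounds plus 3 SD, cut at about 34% in these data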;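 note: 0% = IFN-gamma with DMSO and 100% = IFN-gamma with 300 µM nifuroxazide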
STAT3 activator – activators of IL-6 induced STAT3 signaling. AID 871. actives 0.91% (n = 190,000). activation (% of control), % at 5.6 µM. U3A cells, IL-6 STAT3-luciferase reporter, luminescence; 100% = signal with IL-6 EC80 alone;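 active = activation above the screen-wide mean of compound activation plus 3 SD, cut at about 130% in these data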;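 note: 0% = background luminescence of wells with medium and substrate only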
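Material: human STAT1-deficient U3A cells with stable STAT3-luciferase reporter / Probe or stimulus: IL-6 stimulus at 33 ng/mL final / Schedule: 1 h compound pre-exposure, 6 h IL-6 stimulation, 37 °C / Technique: luminescence / Read-out basis: percent of IL-6-only median luminescence / Control set: IL-6-only high control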
HSV replic up – increases HSV replication in cells | HSV replication augmentation in cells, fold increase | maximum fold increase | actives 0.005% (n = 220,000); in the data active = maximum fold increase above about 1.5; inconclusive = no clear call, values can overlap the other calls; tested in PC3 cells
STAT3 blocker – STAT3 signaling inhibition. U3A cells, IL-6 STAT3-luciferase reporter, luminescence; host cell line lacks STAT1. inhibition, % at 5.5 µM. actives 0.89% (n = 190,000);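 active = inhibition above the mean inhibition across all screened compounds plus 3 SD, cut at about 44% in these data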;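 note: 0% = DMSO only wells and 100% = 100 µM nifuroxazide control wells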
KCC2 sec1 – KCC2 (human) modulation, secondary assay; actives 15% (n = 3,700); HEK293-KCC2, thallium flux, FluoZin2 fluorescence; active compounds read high; AID 1713; normalised thallium flux (F/F0 slope) at 10 µM; shares compounds with Cl transport mod;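 active = thallium flux slope above the same plate's solvent-only control mean plus 3 SD; inconclusive = the two replicate wells disagree; inactive = no significant difference from solvent-only control wells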
KCC2 bumet counter – thallium flux persisting under bumetanide in KCC2 cells, counter-screen secondary assay. actives 49% (n = 3,700). HEK293-KCC2 + bumetanide/ouabain, thallium flux FluoZin2; active compounds read high. normalized thallium flux at 10 µM. shares compounds with Cl transport mod;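 active = thallium entry rate above the same plate's blocked-transporter control wells by more than 3 SD; inconclusive = the two repeat wells disagree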;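 note: raw slope of fluorescence over initial fluorescence between 10 and 20 s after thallium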
KCC2 secondary2 – KCC2 (human) modulation, second secondary assay; AID 1715; normalized thallium flux at 10 µM; actives 23% (n = 3,700); HEK293-KCC2, thallium flux FluoZin2 fluorescence; actives lie on both sides; F/F0 rise rate, 10–20 s post-thallium; shares compounds with Cl transport mod;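 active = thallium flux slope more than 3 SD above or below the plate's solvent-only control mean, mostly below; inconclusive = the two repeat wells disagreed; inactive = no significant shift from solvent-only controls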;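 note: raw slope with 0.1% DMSO as baseline and bumetanide as block control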
HEK counter1 – parental HEK flux effect, counter-screen; shares compounds with Cl transport mod; HEK293 parental cells, thallium flux FluoZin2, ouabain; baseline-ratio fluorescence slope, 10–20 s after thallium; thallium flux rate (normalised fluorescence) at 10 µM; actives 46% (n = 3,700); AID 1716;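 active = thallium flux rate significantly above the same plate's solvent-only control wells, beyond their mean plus 3 SD; inconclusive = the two replicate wells gave conflicting results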
KCC2 ouabain – KCC2 (human) modulation, ouabain retest; shares compounds with Cl transport mod; HEK293-KCC2, thallium flux FluoZin2 fluorescence; bidirectional: low = inhibitor, high = activator; raw Tl+ flux slope (below DMSO = inhibition, above = activation) at 10 µM; actives 48% (n = 3,700); AID 1717;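 active = thallium flux slope beyond 3 SD from same-plate DMSO control mean in most replicates, usually higher, sometimes lower; inconclusive = repeat tests gave conflicting results; inactive = no significant difference from controls in most replicates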;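 note: slope of initial-normalized fluorescence between seconds 10 and 20 after thallium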
HEK counter2 – parental HEK flux effect, counter-screen 2; actives 33% (n = 3,700); shares compounds with Cl transport mod; HEK293 parental, thallium flux FluoZin-2 fluorescence slope; thallium flux slope at 10 µM;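 active = thallium flux slope above the same plate's solvent-control mean plus 3 SD in both duplicate wells; inconclusive = duplicate wells that disagreed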;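 note: run without ouabain in cells lacking the KCC2 cotransporter; slope of fluorescence scaled to its starting value between 10 and 20 s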
* hit, by the source's call; i = inactive; ? = inconclusive; / = no result given.

SMILES | STAT1 activator | Cl transport mod | STAT1 inh | STAT3 activator | HSV replic up | STAT3 blocker | KCC2 sec1 | KCC2 bumet counter | KCC2 secondary2 | HEK counter1 | KCC2 ouabain | HEK counter2
CC1Cc2ccccc2N1C(=O)CSc1nnc(CNc2ccccc2)o1 (centres undefined) | 98 | / | 2 | 94 | i | 17 | 0.0069 | 0.0046 | 0.023* | 0.0077 | 0.013* | 0.01
CCOC(=O)c1c(-c2ccc(C)o2)csc1NC(=S)NC(=O)c1ccccc1Br | 101 | / | -1 | 108 | i | -2 | / | / | / | / | / | /
O=C(Cn1cnc2c(nnn2Cc2ccc(F)cc2)c1=O)N1CCCCC1 | 97 | / | 4 | 107 | / | -3 | 0.0076 | 0.0057 | 0.03 | 0.0085 | 0.014* | 0.012
N=C1SC(c2ccccc2)C(=O)N1c1ncc(Cc2ccccc2Cl)s1 (centres undefined) | 105 | 5.8* | -5 | 104 | i | -7 | 0.0071 | 0.02* | 0.031 | 0.016* | ? | 0.02*
COc1ccccc1C(=O)NNC(=O)C(=O)NCc1ccccc1 | 101 | 23* | -1 | 105 | i | 0 | 0.025* | 0.046* | 0.037 | 0.028* | 0.048* | 0.014*
Cc1c(C(=O)Oc2ccc(F)cc2)sc2ncn(Cc3cccc(F)c3)c(=O)c12 | 106 | -1 | -7 | 96 | i | 5 | / | / | / | / | / | /
O=c1c(N=Nc2ccc(O)cc2)c(-c2ccccc2)[nH]n1-c1ccc([N+](=O)[O-])cc1 | 98 | 3 | 1 | 82 | i | 26 | / | / | / | / | / | /
COc1ccc(C2/C=C\CN(C(=O)CC(C)C)CC(=O)N2Cc2ccc(F)cc2)cc1 (centres undefined) | / | -3* | / | / | i | / | 0.016 | 0.0034 | 0.025* | 0.0059* | 0.015 | 0.0087
CC(Sc1nnc(NCc2ccccc2)s1)C(=O)Nc1ccc2c(c1)C(=O)c1ccccc1C2=O (centres undefined) | 125 | -0.59 | -27 | 106 | i | 2 | / | / | / | / | / | /
COc1ccc(-n2nc(C(=O)Nc3nc4ccc(OC)cc4s3)c3ccccc3c2=O)c(OC)c1 | 105 | 0.64 | -5 | 105 | i | -4 | / | / | / | / | / | /
CCOC(=O)C(=CNc1ccc(Cl)cn1)C(=O)OCC | / | -1.6 | / | / | i | / | / | / | / | / | / | /
COc1ccc(CC(=O)NC(C)C2COc3ccccc3O2)cc1OC (centres undefined) | 96 | -0.78 | 2 | 100 | i | 3 | / | / | / | / | / | /
CC(C)C(=O)N1CCN(c2ccccc2NC(=S)NC(=O)c2cccs2)CC1 | 100 | 2.8 | -2 | 107 | i | -8 | 0.0063 | 0.0086* | 0.028 | 0.0091* | 0.019 | ?
COc1cc(C)nc(NC(=S)N(C)C(=O)c2ccccc2)n1 | / | 6.2* | / | / | i | / | 0.0093 | 0.019* | 0.035 | 0.01* | 0.026 | 0.012*
Cc1cc(C(=O)NC(=S)Nc2ccccc2N2CCOCC2)ccc1[N+](=O)[O-] | 104 | 5.4* | -5 | 104 | i | -1 | 0.0091 | 0.01* | 0.03 | ? | ? | ?
O=C(O)/C=C/c1ccc(S(=O)(=O)NCc2cccnc2)cc1 | / | 3.8* | / | / | i | / | 0.015 | 0.0045 | 0.029 | 0.0072 | 0.016 | 0.011
COC(=O)c1c(O)cc(C(C)(C)C)n(-c2ccccc2)c1=O | 97 | -1.3 | 4 | 84 | i | 22 | / | / | / | / | / | /
N#Cc1c(Nc2ccccc2)sc(C(=O)C2CC2)c1N | 103 | 0.21 | -3 | 100 | i | 2 | / | / | / | / | / | /
COc1cc(-c2c(C#N)c(N)nc(SCc3ccncc3)c2C#N)cc(OC)c1OC | 91 | / | 10 | 90 | i | 18 | 0.0085 | 0.0065 | 0.029 | 0.0072 | ? | ?
O=C(c1ccc(COc2ccccc2Cl)o1)N1CCN(Cc2ccc3c(c2)OCO3)CC1 | 97 | -1.6 | 3 | 95 | i | 9 | 0.007 | 0.0056 | 0.029 | 0.0062 | ? | 0.01
COc1ccc(NC(=O)C(=O)N/N=C/c2cccnc2)c(OC)c1 | 101 | 7.7* | -1 | 94 | i | 12 | 0.0058 | ? | 0.03 | 0.0086 | 0.021 | 0.012
S=c1[nH]nc(C2CCCCC2)n1/N=C/C=C/c1ccccc1 | 103 | 7.7* | -3 | 91 | / | 17 | 0.0068 | 0.037* | 0.046* | 0.034* | 0.032* | 0.031*
Oc1[nH]c2ccc(Br)cc2c1N=NC(=S)NCC1CCCO1 (centres undefined) | / | 35* | / | / | i | / | 0.014* | 0.048* | 0.034 | ? | 0.036* | 0.018*
O=c1[nH]c2ccc(S(=O)(=O)N3CCN(c4ccccc4F)CC3)cc2s1 | 95 | -4.8* | 6 | 94 | i | 13 | 0.0069 | 0.005 | 0.024* | 0.0068 | 0.013* | 0.0099
COC(=O)NCC12CC3CC(C1)CC(CNC(=O)OC)(C3)C2 | 102 | 0.12 | -4 | 99 | i | 7 | 0.0075 | 0.0044 | 0.028 | 0.0071 | 0.019 | 0.0096
SMILES | STAT1 activator | Cl transport mod | STAT1 inh | STAT3 activator | HSV replic up | STAT3 blocker | KCC2 sec1 | KCC2 bumet counter | KCC2 secondary2 | HEK counter1 | KCC2 ouabain | HEK counter2
COc1ccccc1CC(=O)Nc1cc(Cl)ccc1O | 96 | -1.8 | 4 | 99 | i | 4 | / | / | / | / | / | /
O=C(CSc1ccc(-c2ccccc2)nn1)Nc1ccc2c(c1)OCCO2 | 112 | -6.2* | -13 | 106 | i | -3 | 0.008 | 0.0049 | 0.022* | 0.0064 | 0.014* | 0.0097
CC(=NCc1ccco1)c1c(C)[nH]n(-c2nc3ccccc3s2)c1=O | 128 | -0.9 | -43 | 92 | i | 11 | / | / | / | / | / | /
Cc1cc(C)c2nc(SC3CCOC3=O)cc(C)c2c1 (centres undefined) | 87 | 11* | 12 | 97 | i | 8 | 0.0083 | ? | 0.031 | 0.011* | 0.047 | ?
O=C(COc1ccccc1)NNC(=S)NC(=O)c1ccccc1 | 112 | 18* | -11 | 106 | i | -1 | 0.007 | 0.045* | 0.05* | 0.039* | 0.043* | 0.041*
O=C(O)c1cccc(NC(=S)N/N=C/c2ccccc2OCc2ccc(Br)cc2)c1 | 109 | -2.5 | -11 | 94 | i | 9 | / | / | / | / | / | /
